# Results: ChEMBL document CHEMBL1828575, “Design, synthesis and antiproliferative activities of biarylolefins based on polyhydroxylated and carbohydrate scaffolds” (Eur J Med Chem, 2011)
# How the values were obtained:
# Type in all cases: functional
# [1] = test system: CAKI-1; assay: Antitumor activity against human Caki1 cells after 48 hrs by SRB assay; settings: CAKI-1, 48 h
# How it was run: (§1)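 NCI60 panel in RPMI 1640 with 5% FBS and 2 mM L-glutamine. Cells were plated at 5000–40,000/well by doubling time, held 24 h, then time-zero plates were TCA-fixed. Five concentrations (10-fold or half-log dilutions of DMSO stocks) were applied for 48 h at 37 °C, 5% CO2. Cells were fixed with cold TCA (10% final adherent, 16% suspension) and stained with 0.4% SRB. Bound dye was dissolved in 10 mM Tris and read at 515 nm. GI50, TGI and LC50 were calculated per line.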
# [2] = test system: NCI-H460; assay: Antitumor activity against human NCI-H460 cells after 48 hrs by SRB assay; settings: NCI-H460, 48 h; how it was run: as §1
# [3] = test system: NCI/ADR-RES; assay: Antitumor activity against human NCI/ADR-RES cells after 48 hrs by SRB assay; how it was run: as §1
# [4] = test system: A498; assay: Antitumor activity against human A498 cells after 48 hrs by SRB assay; settings: A498, 48 h; how it was run: as §1
# [5] = test system: SNB-75; assay: Cytotoxicity against human SNB75 cells assessed as cellular growth at 10 uM after 48 hrs by SRB assay
# How it was run: (§2)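 NCI-60 panel lines grown in RPMI 1640 with 5% FBS and 2 mM L-glutamine. Plated at 5000–40,000 cells/well and preincubated 24 h at 37 °C, 5% CO₂, with time-zero plates fixed in TCA. Compounds, dissolved in DMSO and diluted in medium, were applied for 48 h. Cells were TCA-fixed (10% final for adherent, 16% for suspension) and stained with 0.4% SRB in 1% acetic acid. Dye was solubilised in 10 mM Tris base and read at 515 nm; growth was expressed as a percentage of untreated control.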
# [6] = test system: MDA-MB-468; assay: Cytotoxicity against human MDA-MB-468 cells assessed as cellular growth at 10 uM after 48 hrs by SRB assay; how it was run: as §2
# [7] = test system: SF-539; assay: Cytotoxicity against human SF539 cells assessed as cellular growth at 10 uM after 48 hrs by SRB assay; how it was run: as §2
# [8] = test system: HCT-116; assay: Cytotoxicity against human HCT116 cells assessed as cellular growth at 10 uM after 48 hrs by SRB assay
# How it was run: (§3)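 NCI60 single-dose screen of cells in RPMI 1640 with 5% FBS and 2 mM L-glutamine, preincubated 24 h at 37 °C, 5% CO₂. Cells were then exposed 48 h to compound added from DMSO stock. TCA-fixed, stained with 0.4% SRB in 1% acetic acid, dye solubilised in 10 mM Tris base and read at 515 nm. Growth is given as percent of untreated control.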
# [9] = test system: U-251; assay: Antitumor activity against human U251 cells after 48 hrs by SRB assay; settings: U-251, 48 h
# How it was run: (§4)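 NCI60 panel cells grown in RPMI 1640 with 5% FBS and 2 mM L-glutamine, plated at 5000–40,000 cells/well and preincubated 24 h at 37 °C, 5% CO₂. Compound was added from DMSO at five concentrations, 10-fold or 1/2 log dilutions, then incubated 48 h.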
# [10] = test system: SK-MEL-2; assay: Antitumor activity against human SK-MEL-2 cells after 48 hrs by SRB assay; settings: SK-MEL-2, 48 h; how it was run: as §4
# [11] = test system: A549; assay: Cytotoxicity against human A549 cells assessed as cellular growth at 10 uM after 48 hrs by SRB assay; how it was run: as §3
# [12] = test system: KM12; assay: Cytotoxicity against human KM12 cells assessed as cellular growth at 10 uM after 48 hrs by SRB assay; how it was run: as §3
# [13] = test system: K562; assay: Antitumor activity against human K562 cells after 48 hrs by SRB assay; settings: K562, 48 h; how it was run: as §1
# [14] = test system: NCI-H23; assay: Antitumor activity against human NCI-H23 cells after 48 hrs by SRB assay; settings: NCI-H23, 48 h; how it was run: as §1
# [15] = test system: NCI-H226; assay: Cytotoxicity against human NCI-H226 cells assessed as cellular growth at 10 uM after 48 hrs by SRB assay; how it was run: as §2
# [16] = test system: KM12; assay: Antitumor activity against human KM12 cells after 48 hrs by SRB assay; settings: KM12, 48 h; how it was run: as §1
# [17] = test system: SR; assay: Cytotoxicity against human SR cells assessed as cellular growth at 10 uM after 48 hrs by SRB assay; how it was run: as §2
# [18] = test system: SK-MEL-28; assay: Antitumor activity against human SK-MEL-28 cells after 48 hrs by SRB assay; settings: SK-MEL-28, 48 h; how it was run: as §4
# [19] = test system: ACHN; assay: Antitumor activity against human ACHN cells after 48 hrs by SRB assay; how it was run: as §1
# [20] = test system: OVCAR-4; assay: Cytotoxicity against human OVCAR4 cells assessed as cellular growth at 10 uM after 48 hrs by SRB assay; how it was run: as §2
# [21] = test system: NCI/ADR-RES; assay: Cytotoxicity against human NCI/ADR-RES cells assessed as cellular growth at 10 uM after 48 hrs by SRB assay; how it was run: as §2
# [22] = test system: RPMI-8226; assay: Antitumor activity against human RPMI8226 cells after 48 hrs by SRB assay; settings: RPMI-8226, 48 h; how it was run: as §1
# [23] = test system: SN12C; assay: Cytotoxicity against human SN12C cells assessed as cellular growth at 10 uM after 48 hrs by SRB assay; how it was run: as §2
# [24] = test system: DU-145; assay: Cytotoxicity against human DU145 cells assessed as cellular growth at 10 uM after 48 hrs by SRB assay; how it was run: as §3
# [25] = read-out: LC50 (the source's name)
# [26] = read-out: pLC50 (the source's name) (converted)
structure (smiles),measurement,setting,value
COc1ccc(/C(=C2/O[C@@H]([C@H]3COC(C)(C)O3)[C@H]3OC(C)(C)O[C@@H]23)c2cc(OC)c(OC)c(OC)c2)cc1O,GI50,[1]; read-out: GI50,3.73 µM
same,CC50,[1]; [25],29.8 µM
same,TGI,[1]; read-out: TGI,> 100 µM
same,GI50,[1]; read-out: pGI50 (converted),37.2 µM
same,CC50,[1]; [26],> 100 µM
same,TGI,[1]; read-out: pTGI (converted),> 100 µM
same,GI50,[2]; read-out: GI50,4.31 µM
same,CC50,[2]; [25],> 100 µM
same,TGI,[2]; read-out: TGI,> 100 µM
same,GI50,[2]; read-out: pGI50 (converted),4.27 µM
same,CC50,[2]; [26],> 100 µM
same,TGI,[2]; read-out: pTGI,> 100 µM
same,GI50,[3],2.52 µM
same,LC50,[3],> 100 µM
same,TGI,[3],6.91 µM
same,GI50,[4]; read-out: GI50,3.57 µM
same,CC50,[4]; [25],> 100 µM
same,TGI,[4]; read-out: TGI,> 100 µM
same,GI50,[4]; read-out: pGI50 (converted),35.5 µM
same,CC50,[4]; [26],> 100 µM
same,TGI,[4]; read-out: pTGI (converted),> 100 µM
same,Activity,[5],6.11%
same,Activity,[6],96.42%
same,Activity,[7],9.85%
same,Activity,[8],53.99%
same,GI50,[9],3.84 µM
same,TGI,[9],48.2 µM
same,CC50,[9]; [25],> 100 µM
same,GI50,[10],57.9 µM
same,TGI,[10],> 100 µM
same,CC50,[10]; [25],> 100 µM
same,Activity,[11],84.24%
same,Activity,[12],26.71%
same,GI50,[13]; read-out: GI50,3.22 µM
same,CC50,[13]; [25],> 100 µM
same,TGI,[13]; read-out: TGI,> 100 µM
same,GI50,[13]; read-out: pGI50 (converted),3.24 µM
same,CC50,[13]; [26],> 100 µM
same,TGI,[13]; read-out: pTGI,> 100 µM
same,GI50,[14]; read-out: GI50,7.98 µM
same,CC50,[14]; [25],> 100 µM
same,TGI,[14]; read-out: TGI,46 µM
same,GI50,[14]; read-out: pGI50 (converted),7.94 µM
same,CC50,[14]; [26],> 100 µM
same,TGI,[14]; read-out: pTGI (converted),45.7 µM
same,Activity,[15],107.94%
same,GI50,[16],3.99 µM
same,LC50,[16],> 100 µM
same,TGI,[16],> 100 µM
same,Activity,[17],25.4%
same,LC50 (50% lethal concentration),[18],> 100 µM
same,GI50,[18]; read-out: GI50,5.45 µM
same,TGI,[18]; read-out: TGI,> 100 µM
same,GI50,[18]; read-out: pGI50 (converted),5.5 µM
same,CC50,[18]; [26],> 100 µM
same,TGI,[18]; read-out: pTGI,> 100 µM
same,GI50,[19]; read-out: GI50,9.31 µM
same,CC50,[19]; [25],> 100 µM
same,TGI,[19]; read-out: TGI,> 100 µM
same,GI50,[19]; read-out: pGI50 (converted),9.33 µM
same,CC50,[19]; [26],> 100 µM
same,TGI,[19]; read-out: pTGI,> 100 µM
same,Activity,[20],99.15%
same,Activity,[21],10.1%
same,LC50 (concentration killing 50% of starting cells),[22],> 100 µM
same,GI50,[22]; read-out: GI50,4.63 µM
same,TGI,[22]; read-out: TGI,> 100 µM
same,GI50,[22]; read-out: pGI50 (converted),4.68 µM
same,CC50,[22]; [26],> 100 µM
same,TGI,[22]; read-out: pTGI (converted),> 100 µM
same,Activity,[23],57.72%
same,Activity,[24],34.8%
